This note sets out measurements from PubChem BioAssay.

Test [1] is described as follows: OD615 S. cerevisiae growth inhibition, permissive medium, pilot counter-assay, permissive growth control for S. cerevisiae lifespan shortening project (AID 705). Particulars: OD615, 24 h, at 10 µM, active compounds read high. In outline: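 Material: engineered DeaD yeast; Compound: one dose 10 µM, DMSO 0.25% final; Detection: absorbance (optical density) at 615 nm; Buffer or medium: permissive raffinose/galactose medium; Timing: 24 h exposure, 30 °C.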

The nature of test [2]: Restrictive medium S. cerevisiae growth inhibition, OD615, pilot screen of yeast lifespan reduction project, restrictive growth control (AID 706;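 active = growth inhibition above a set limit, 3 SD over mean compound inhibition, in both replicates, cut at about 43% in these data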;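 note: modified DeaD lifespan yeast strain shifted to restrictive glucose medium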). The conditions noted are these: OD615, 48 h, at 10 µM, active compounds read high. In outline:
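Buffer or medium: restrictive glucose medium (CSMM-D); test system: modified S. cerevisiae; doses: single dose of 10 µM compound final, 0.25% DMSO; schedule: 48 h compound exposure at 30 °C; detection: absorbance (optical density) measured at 615 nm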

Test [3] can be described thus: viability gain of MRP-1-high H69AR cells under doxorubicin, pilot screen, MRP-1 activator project, CellTiter-Glo, duplicate (AID 807;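 active = viability increase at or above a cutoff of the median across tested compounds plus 3 SD, cut at about 8.5% in these data, passing the limit was not always enough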;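 note: compound pretreatment 18-22 h then 72 h combined with doxorubicin; 0% = doxorubicin alone and 100% = vehicle without doxorubicin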). Particulars: H69AR viability with doxorubicin, CellTiter-Glo luminescence; at 10 µM; active compounds read high.
Test [4] is described as follows: growth suppression of beta-catenin knockout HCT116, pilot screen, human colon tumor cells (AID 823;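 active = cell viability at or below a set limit in both duplicate runs, the limit being the all-compound median minus 4 SD, cut at about 23% in these data, passing the limit was not always enough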;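 note: 0% = wells killed by 20 µM Hyamine and 100% = untreated DMSO cell wells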). The conditions noted are these: CellTiter-Glo, 60 h, at 10 µM, active compounds read low.
The nature of test [5]: growth suppression of PTEN-deleted HCT116, pilot screen, cell-based, HCT116 clonal line, CellTiter-Glo (AID 824;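 active = viability at or below 27.92% in each of two runs, the all-compound median minus 4 SD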;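 note: 0% = 20 µM Hyamine control and 100% = vehicle cell control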). Particulars: 60 h, at 10 µM, active compounds read low.
A short description of test [6]: inhibitors of the yeast RAM network, pilot screen, dse1pr::URA3 reporter, 5-FOA selection (AID 869;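 active = inhibition over a set limit, the all-compound mean plus 3 SD, in both replicate runs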;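 note: 0% = DMSO wells with no growth and 100% = 10 µM 1-NA-PP1 with full growth; RAM network block rescues cells from 5-FOA so hits raise OD615 growth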). The conditions noted are these: S. cerevisiae dse1pr::URA3 5-FOA growth, OD615, 2 d; at 10 µM; active compounds read high; strain carries analog-sensitive mutant Cbk1 kinase.
Test [7] can be described thus: RAM signaling pathway blockade in yeast – S. cerevisiae, Pdr1DBD-CYC8 efflux-inhibited sensitized strain, primary screen (AID 1298;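 active = RAM network inhibition above 8.4% in each of two replicates, 3 SD over the compound average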;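 note: 0% = DMSO untreated cells without growth and 100% = 10 µM 1-NA-PP1 full growth; higher means more yeast growth rescued from 5-FOA killing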). Particulars: S. cerevisiae cbk1-as DSE1-URA3 strain, 5-FOA growth OD615, 2 d; at 50 µM; active compounds read high.

Values without a mark were called inactive. Records with an inconclusive call do not appear. The source made the active and inactive calls.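 Rule for the calls, unless noted: active = growth inhibition above 25% in both replicates, a cutoff set 3 SD above the mean; inconclusive = above 25% in only one replicate; inactive = the rest.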

Consider `CCC(Cc1ccccc1)NC(=O)CN1C(=O)CSc2ncccc21` (centres undefined), for which the growth inhibition is -2.26% in test [1] and -14.6% in test [2]. For the same compound, the viability increase in test [3] was -2.81%. Also, the viability in test [4] was 85%; in test [5] it was 75.7%. For the same compound, in test [6], the inhibition was 0.665%. In addition, the RAM network inhibition in test [7] is -0.97%.

Regarding `COC(=O)c1ccc(OCC(O)CN(CC(C)C)CC(C)C)cc1` (centres undefined), the figures for the growth inhibition in test [1] and in test [2] were -3.55% and -4.33%, respectively. Also, the viability increase in test [3] is -1.4%. Besides, the results for the viability in test [4] and in test [5] were 76.1% and 86.4%, respectively. For the same compound, the inhibition in test [6] was 1.47%. In addition, in test [7], the RAM network inhibition is 2.82%.

For `Cc1cc(Cl)ccc1N=Cc1c(O)n(C)c(=O)n(C)c1=O`, the growth inhibition is 1.62% in test [1] and 1.2% in test [2]. The viability increase in test [3] is 2.36%. In addition, the viability in test [4] was 106%; in test [5], 105%. The inhibition in test [6] was 0.11%. For the same compound, the RAM network inhibition in test [7] is -1.25%.

On to `COc1ccc(NC(C)=O)cc1NC(=O)CSc1nnc(-c2cccnc2)n1C`, for which the growth inhibition in test [1] was -5.75%; in test [2] it was -0.47%. Besides, the viability increase in test [3] was -0.83%. Further, the viability in test [4] is 104%; in test [5], 100%. Further, the inhibition in test [6] is 0.485%. Also, the RAM network inhibition in test [7] was 1.19%.

On to `c1ccc(N(c2ccccc2)c2nc(N3CCOCC3)nc(N3CCOCC3)n2)cc1`, for which the growth inhibition was 4.5% in test [1] and -1.27% in test [2]. Moreover, the viability increase in test [3] is -3.09%. Besides, the viability in test [4] is 92.2%; in test [5], 89.9%. Further, the inhibition in test [6] is 4.5%. Further, in test [7], the RAM network inhibition is 3.75%.

For `Cc1nc2sc(C(c3ccccc3)N3CCN(C)CC3)c(O)n2n1` (centres undefined), the figures for the growth inhibition in test [1] and in test [2] were -3.65% and 8.75%, respectively. In addition, the viability increase in test [3] was 0.48%. Moreover, the viability was 100% in test [4] and 103% in test [5]. Also, in test [6], the inhibition is 2.15%. For the same compound, the RAM network inhibition in test [7] is 2.45%.

`COC(=O)CSC1=C(C#N)C(c2ccccc2F)CC(=O)N1` (centres undefined): the growth inhibition in test [1] was -9.32%; in test [2], -6.92%. For the same compound, the viability increase in test [3] was -2.29%. For the same compound, the viability is 92.6% in test [4] and 94.1% in test [5]. For the same compound, in test [6], the inhibition was 1.32%. Moreover, the RAM network inhibition in test [7] was 0.84%.

For `COC(=O)C1C(O)=C(C(C)=N)C(=O)CC1(C)C` (centres undefined), the figures for the growth inhibition in test [1] and in test [2] were -3.89% and 2.82%, respectively. Moreover, the viability increase in test [3] is -0.83%. Further, the values for the viability in test [4] and in test [5] were 98.1% and 90.8%, respectively. Besides, in test [6], the inhibition was -0.755%. Besides, the RAM network inhibition in test [7] was 1.67%.

`Cc1ccc(/C(O)=C2\C(=O)C(=O)N(CCN(C)C)C2c2ccccc2F)cc1` (centres undefined): the growth inhibition in test [1] is -10.5%; in test [2], -5.25%. Besides, the viability increase in test [3] is -2.92%. Further, the values for the viability in test [4] and in test [5] were 88.3% and 87.1%, respectively. The inhibition in test [6] was -0.9%. For the same compound, in test [7], the RAM network inhibition was -1.02%.

Take `CC(=O)/C(C(=N)N1CCN(Cc2ccccc2)CC1)=C(\C)O`: the growth inhibition was -12.7% in test [1] and -5.25% in test [2]. In addition, in test [3], the viability increase was -0.02%. Also, the viability was 103% in test [4] and 101% in test [5]. Besides, the inhibition in test [6] is 2.4%. Further, the RAM network inhibition in test [7] is 2.85%.

With `COc1cc(NC(=O)c2cc(-c3cccc(O)c3)on2)cc(OC)c1OC`, the growth inhibition was -13.9% in test [1] and 3.45% in test [2]. Besides, the viability increase in test [3] was -6.05%. The viability in test [4] is 89.8%; in test [5], 75.3%. Moreover, the inhibition in test [6] is 4.79%. For the same compound, the RAM network inhibition in test [7] is 6.05%.

In the case of `O=C(OCn1nnc2ccccc2c1=O)c1cccs1`, the values for the growth inhibition in test [1] and in test [2] were -7.72% and 2.16%, respectively. The viability increase in test [3] was -0.21%. In addition, the figures for the viability in test [4] and in test [5] were 103% and 95.9%, respectively. Moreover, the inhibition in test [6] is 0.24%. The RAM network inhibition in test [7] was 3.6%.

As for `CC1(C)C(c2ccc(Cl)cc2)=[N+]([O-])C2(CCCC/C2=N\O)N1O` (centres undefined), the growth inhibition in test [1] is -15.4%; in test [2] it was -4.64%. Further, the viability increase in test [3] is 1.21%. In addition, the viability is 96.5% in test [4] and 94.2% in test [5]. Further, in test [6], the inhibition is 0.555%. In test [7], the RAM network inhibition is 6.93%.

Take `CCOCCCNC(=O)c1cc2c(-c3ccc(Cl)cc3)nn(C)c2s1`: the growth inhibition in test [1] is 7.49%; in test [2], 11%. Further, the viability increase in test [3] was -6.53%. Besides, the results for the viability in test [4] and in test [5] were 62.2% and 56.8%, respectively. The inhibition in test [6] was 2.62%. The RAM network inhibition in test [7] was 1.34%.

For the compound `CCN(CC)CCCNC(=O)Cn1cc2c(n1)CCC(C)C2` (centres undefined), the growth inhibition was -3.44% in test [1] and -0.585% in test [2]. The viability increase in test [3] was -1.22%. Also, the viability is 96.9% in test [4] and 98.1% in test [5]. Moreover, the inhibition in test [6] was 2.05%. For the same compound, the RAM network inhibition in test [7] was 2.3%.

On to `CCOC(=O)Cn1c(=O)oc2cc(S(=O)(=O)Nc3cc(Cl)ccc3OC)ccc21`, for which the growth inhibition is -2.69% in test [1] and -4.88% in test [2]. For the same compound, the viability increase in test [3] is -2.35%. Moreover, the figures for the viability in test [4] and in test [5] were 91.9% and 89%, respectively. Moreover, in test [6], the inhibition was 0.525%. Moreover, in test [7], the RAM network inhibition was 4.96%.

Turning to `CCOC(=O)CSC1=C(C#N)C(c2ccccc2OC)CC(=O)N1` (centres undefined), the growth inhibition in test [1] is -14%; in test [2], -1.51%. Moreover, in test [3], the viability increase is -6.53%. For the same compound, the viability is 27.5% in test [4] and 27.4% (active) in test [5]. Further, the inhibition in test [6] is 0.27%. The RAM network inhibition in test [7] is -0.77%.
